# Screens as filed in PubChem BioAssay.
# The list is not random: actives were taken first. Their share in the collection is about 4.9%.
# STAT1 act = STAT1 signaling activators, primary screen, cell-based, HTS, luciferase reporter. activation (% of control), % at 5.5 µM. NIH 3T3 STAT1-luciferase reporter, IFN-gamma, luminescence; 100% = IFN-gamma alone, no compound. AID 932, 2007. 200,000 compounds, 2.6% hits;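 active means activation above the screen-wide mean activation plus 3 SD, cut at about 130% in these data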;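 further: raw ratio to IFN-gamma control signal so 100% means no change and 0% no light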
# FLuc stim CS = FLuc activators, initial screening, artefact control for FLuc-dependent activation tests, biochemical, ATPlite luminescence; activation factor at 10 µM; ATPlite luciferase biochemical, 10 min; 0 = ATP-free wells, 1 = DMSO control; 200,000 tested, under 10 active; AID 1027, 2008; Luciferin 4-monooxygenase (Photinus pyralis), P08659;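 active means luciferase activation factor, scaled between plate controls, of at least 2 with compound at 10 µM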
# Target sequence (P08659 whole entry, looked up): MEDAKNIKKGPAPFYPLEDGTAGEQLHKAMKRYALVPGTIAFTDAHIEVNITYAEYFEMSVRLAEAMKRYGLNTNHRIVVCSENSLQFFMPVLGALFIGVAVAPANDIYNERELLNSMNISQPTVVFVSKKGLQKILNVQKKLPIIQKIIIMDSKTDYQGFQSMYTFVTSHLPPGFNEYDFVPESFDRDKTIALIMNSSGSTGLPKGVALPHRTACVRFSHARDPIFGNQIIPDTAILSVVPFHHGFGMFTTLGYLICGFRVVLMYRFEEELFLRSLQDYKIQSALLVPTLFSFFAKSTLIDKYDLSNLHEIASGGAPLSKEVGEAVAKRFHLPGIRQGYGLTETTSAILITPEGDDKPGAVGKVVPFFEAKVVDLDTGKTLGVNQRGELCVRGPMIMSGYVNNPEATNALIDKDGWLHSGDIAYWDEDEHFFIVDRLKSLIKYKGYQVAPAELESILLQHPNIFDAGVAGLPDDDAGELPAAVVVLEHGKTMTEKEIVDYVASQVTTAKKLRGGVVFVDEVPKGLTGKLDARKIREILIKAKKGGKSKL
#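 Assay system – cell-free luciferase reagent · Medium – PBS-based ATP solution · Dosing – test compounds dosed from 2 mM stocks in 100% DMSO · Timing – 10 min, room temperature · Technique – light output (luminescence) · Measure – luminescence gain marking luciferase activators · Controls – No-ATP low control, compound-free enzyme-plus-ATP high control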
# STAT1 inh = STAT1 signaling inhibitors, primary screen, cell-based, HTS, luciferase reporter. 200,000 compounds, 0.35% hits. inhibition, % at 5.5 µM. NIH 3T3 STAT1-luciferase reporter, IFN-gamma, luminescence;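 active means inhibition above a set limit, the mean inhibition across all tested compounds plus 3 SD, cut at about 34% in these data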;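 further: 0% = IFN-gamma with DMSO and 100% = IFN-gamma with 300 µM nifuroxazide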
# STAT3 inh-1 = IL-6 driven STAT3 reporter inhibitors, primary screen, U3A cells, luciferase, luminescence, MLSCN library; inhibition, % at 5.5 µM; 190,000 compounds, 0.89% hits; AID 862, 2007; IL-6 STAT3-luciferase reporter; host cell line lacks STAT1;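 active means inhibition above the mean inhibition across all screened compounds plus 3 SD, cut at about 44% in these data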;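 further: 0% = DMSO only wells and 100% = 100 µM nifuroxazide control wells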
# FLuc inh counter = firefly luciferase enzyme inhibitors, primary screen, artefact control for luciferase-based inhibitor screens, biochemical, luminescence, ATPLite; AID 1006, 2008; inhibition, % at 10 µM; Luciferin 4-monooxygenase (Photinus pyralis), P08659; 10 min; 200,000 compounds, 1.5% hits;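 active means inhibition above about 50% when tested at 10 µM, limit read from the data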
# STAT3 act = IL-6 driven STAT3 reporter potentiators, primary screen, U3A cells, luciferase, luminescence, MLSCN library; activation (% of control), % at 5.6 µM; IL-6 STAT3-luciferase reporter; 100% = signal with IL-6 EC80 alone; 190,000 compounds, 0.91% hits;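 active means activation above the screen-wide mean of compound activation plus 3 SD, cut at about 130% in these data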;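 further: 0% = background luminescence of wells with medium and substrate only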
#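 Material: STAT1-lacking human U3A cells, STAT3 luciferase reporter | Benchmarks: IL-6-only wells as 100% reference | Probe or stimulus: IL-6 (33 ng/mL) | Timing: Compound 1 h, then IL-6 6 h at 37 °C | Detection: Luminescence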
# STAT3 inh-2 = STAT3 reporter inhibitors, retest of hits, confirmation, U3A cells, luciferase, luminescence. shares compounds with STAT3 inh-1. IL-6 STAT3 luciferase reporter; cell line lacks STAT1. inhibition, % at 5.7 µM. 1,200 compounds, 45% hits. AID 1265, 2008;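 active means inhibition above the hit cutoff computed for the primary STAT3 screen, cut at about 44% in these data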;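 further: 0% = IL-6 plus DMSO and 100% = IL-6 plus nifuroxazide control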
# NFkB inh STAT3ct = NF-kB reporter inhibitors in human cells, confirmation, counter-screen for STAT3 inhibitor project, cell-based, HEK293T, luciferase, TNF-alpha stimulus. shares compounds with STAT3 inh-1. TNF-alpha induced. inhibition, % at 5.7 µM. 1,200 compounds, 36% hits;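 active means inhibition above the mean of solvent-only control wells plus 3 SD, cutoff set per campaign, cut at about 13% in these data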;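 further: 0% = TNF-alpha with DMSO and 100% = TNF-alpha with MG high control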
# STAT1 inh STAT3c = STAT1 reporter inhibitors, IFN-gamma induced, confirmation, counter-screen for STAT3 inhibitor project, cell-based, NIH 3T3, luciferase luminescence | shares compounds with STAT3 inh-1 | NIH 3T3 STAT1-luciferase reporter | inhibition, % at 5.7 µM | 1,200 compounds, 27% hits | AID 1317, 2008;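 active means inhibition above the mean plus 3 SD of solvent-only control wells, limit set per screening run, cut at about 16% in these data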;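 further: 0% = DMSO with IFN-gamma and 100% = nifuroxazide control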
# Numbers without * were called inactive; . = no result given.
SMILES,STAT1 act,FLuc stim CS,STAT1 inh,STAT3 inh-1,FLuc inh counter,STAT3 act,STAT3 inh-2,NFkB inh STAT3ct,STAT1 inh STAT3c
CCOC(=O)c1sc(NC(=O)c2cc3c(s2)CCC(C)C3)nc1C (stereo not given),98,1,2,56*,0,54,-7,-9,-43
Cc1ccc(-c2nc(-c3ccccc3)no2)cc1,148*,0.2,-35,55*,78*,55,40,5,-49
NC(N)=NS(=O)(=O)c1ccc(NC(=S)NC(=O)c2sc3ccccc3c2Cl)cc1,93,1.1,7,-2,-5,98,.,.,.
O=C(Nc1sc2c(c1C(=O)N1CCOCC1)CCCCC2)c1cccnc1,92,1,8,6,-3,102,.,.,.
Cc1ccc(-c2nc3sc4c(c3c(=O)n2N)CC(C)(C)OC4)cc1,102,1,-4,21,-1,83,.,.,.
OC(CNCCC(c1ccccc1)c1ccccc1)COc1ccccc1 (stereo not given),100,1.1,-2,-3,-9,106,.,.,.
Cc1cccc(-n2ncc3c(N4CCCC4)ncnc32)c1,108,0.1,-9,67*,87*,45,29,-13,-80
Cc1ccc(-c2nc3n(n2)Cc2ccccc2-3)cc1,78,0.1,24,49*,92*,63,-1,18*,-37
O=C(Nc1ccc(-c2nc3ccccc3s2)cc1)c1cc(-n2cnnc2)ccc1Cl,97,1,4,62*,0,53,33,-2,-10
Fc1ccc(NC(=S)N2CCN(c3ncccn3)CC2)cc1,102,1,-6,14,-2,92,.,.,.
O=C(CSc1nnc(Cn2nnc3ccccc32)o1)N(Cc1ccc(F)cc1)c1ccccc1,82,1,20,76*,-3,37,72*,24*,19*
CN(c1ccc(C(=O)N2CCN(Cc3ccc4c(c3)OCO4)CC2)cc1)S(=O)(=O)c1ccccc1,93,1.1,8,49*,-7,60,41,11,6
Cc1ccc(N2C(=O)C3NN=C(C(=O)OCc4ccccc4)C3C2=O)c(C)c1 (stereo not given),97,1.1,3,2,-8,96,.,.,.
CCCCCCCCC[n+]1cccc2c3ccccc3ccc21,72,1.1,31,90*,-6,29,89*,57*,33*
CCOc1ccc(CC(=O)OCn2nnc3ccccc3c2=O)cc1,105,1.1,-5,3,-7,102,.,.,.
Clc1ccc(OCc2cc(-c3ccccc3)no2)c(Cl)c1,72,0.5,31,76*,51*,41,46*,1,-76
O=S(=O)(c1cccs1)N1CCN(CC(O)COc2cc(Cl)ccc2Cl)CC1 (stereo not given),81,1.1,21,54*,-6,57,35,15*,17*
CCN(CC)S(=O)(=O)c1cc(C(=O)Nc2ccncc2)ccc1Cl,80,1,22,56*,1,57,34,11,17*
COC(=O)c1cccc(NC(N)=S)c1,102,1.1,-4,5,-12,102,.,.,.
CN(C)S(=O)(=O)c1ccc(C(=O)Nc2nc(-c3cccs3)cs2)cc1,90,1.1,12,53*,-7,61,44*,7,6
COc1cc(C(=O)Nc2nnc(CC(C)C)s2)c([N+](=O)[O-])cc1OC,100,1,-1,15,-4,92,.,.,.
CS(=O)(=O)N1CCc2cc(-c3csc(NC(=O)Cc4cccs4)n3)ccc21,96,1.1,4,82*,-6,36,72*,19*,8
Cc1cccc(NC(=O)c2onc3c2CCCC3)n1,119,0.1,-22,71*,92*,42,55*,18*,-23
O=C(CSc1nnnn1C1CC2CCC1C2)Nc1ccnc2ccccc12 (stereo not given),77,1,25,81*,4,34,89*,42*,32*
O=C1C2C3c4ccccc4C(c4ccccc43)[C@@H]2c2nc3ccccc3n21 (stereo not given in full),102,1.1,-2,48*,-5,61,57*,8,-1
SMILES,STAT1 act,FLuc stim CS,STAT1 inh,STAT3 inh-1,FLuc inh counter,STAT3 act,STAT3 inh-2,NFkB inh STAT3ct,STAT1 inh STAT3c
COC(=O)c1ccc(NC(=O)C(=O)N2CCN(C(=S)Nc3cccc(OC)c3)CC2)cc1,94,1,6,10,-2,91,.,.,.
N#Cc1c(NC(=O)CSc2ncn[nH]2)sc2c1CCCCC2,73,1,30,71*,1,44,68*,30*,-1
CCCCCc1ccc(OCCOCCn2c[n+](C)c3ccccc32)c(CCCCC)c1,70,1,31,56*,1,54,66*,16*,23*
Cc1sc(NC(=O)CN2CCOCC2)nc1-c1ccc2c(c1)CCN2S(=O)(=O)c1ccccc1,82,1,20,66*,-4,45,52*,22*,20*
Cc1ccc(-c2nc(N)n(C(=O)Cc3ccccc3)n2)cc1,98,1,2,2,-2,98,.,.,.
COc1ccc(NC(=O)COC(=O)/C=C/c2cnc3ccccc3n2)cc1,97,1.1,2,21,-6,86,.,.,.
O=C(Nc1nc(-c2ccc3c(c2)OCCO3)cs1)c1ccc(S(=O)(=O)N2CCCCC2)cc1,92,1,8,45*,-2,67,62*,18*,0
COC(=O)c1nnn(-c2nonc2N)c1COc1ccc(C=O)cc1OC,99,1,-1,-1,-1,104,.,.,.
CC(=O)c1cccc(NC(=S)NC(=O)c2ccc(Br)cc2)c1,121,1.1,-24,-11,-8,107,.,.,.
Cc1sc2ncnc(Sc3ccccc3C(=O)Nc3ccccc3Cl)c2c1C,111,1.1,-12,-8,-5,103,.,.,.
N=c1c2c(n(Cc3ccc(Cl)cc3)c3c1CCC3)CCC2,79,1,23,54*,-5,57,44*,4,24*
Cc1c(-c2cc(C(=O)O)on2)cnn1C,96,1,4,4,2,103,.,.,.
